In general, fraction unbound refers to the share of the substance not bound to proteins or other matrix. Read a high fraction unbound as weak binding. The term IC50 denotes the point on the concentration scale where inhibition reaches its midpoint.

Data set [1] is described as follows: Chemical Hydrophobicity Index. The data set is classed as physicochemical. The conditions noted are these: from HPLC retention time. The procedure, abridged: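 Reverse-phase HPLC retention times were measured for a set of standards with known CHI to build a standard curve. The CHI of the non-radioactive (19F) test compound was calculated from its retention time on that curve.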

The nature of a further data set: Plasma protein binding. The conditions noted are these: serum. In kind it is in vitro ADME. The procedure, abridged: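 Equilibrium dialysis: 500 μM non-radioactive test compound in serum against PBS, 4 h at 37 °C on an orbital shaker at 100 rpm. Samples from both chambers were protein-precipitated (90/10 acetonitrile/water, 0.1% formic acid) and analysed by HPLC with peak integration. % bound = [1 − (buffer conc./plasma conc.)]×100, reported as mean ± SD.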

For data set [2] the following is noted: 1-octanol / 25 mM phosphate buffered saline pH 7.4.
For another data set, the system named is U251 MG cells. The experiment in a line: In vitro cell uptake. In kind it is cell-based, human. The procedure, abridged:
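U251 MG cells were plated at 0.5 million/well the day before, PBS-washed twice, then incubated with 18F-labelled test tracer (6 μCi/well) in MEM at 37 °C for 0–240 min. For blocking, a 100-fold excess of unlabelled ATR inhibitor was co-incubated. At each time point, cells were PBS-washed twice and lysed in 1 M NaOH (10 min, 37 °C), and lysate activity was γ-counted.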

The conditions of data set [3]: 4 h post injection, healthy athymic nude mice, i.v.
The test system of data set [4] is ATR. The conditions noted are these: cited from earlier work.
Data set [5] concerns the target ATR (Homo sapiens, UniProt Q13535). The experiment in a line: Competitive displacement assay of [18F]-ATRi by Ve-821 in U251 MG cells. The data set is classed as cell-based. The procedure, abridged: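 U251 MG cells were grown in MEM with 10% heat-inactivated FBS and penicillin/streptomycin, then seeded at 10^5 cells 24 h before the assay. The 18F-labelled test tracer (final 0.667 nM) was co-incubated with unlabelled competitor (0–1333 nM) for 1 h at 37 °C. Cells were PBS-washed twice, lysed with 1 N NaOH, and bound 18F was γ-counted. Percent bound was run in triplicate and fitted against competitor concentration.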

Setting [6] is: blocked with 100-fold excess Ve-821 pre-injected 30 min before, 120 min p.i.

ATR (Homo sapiens, UniProt Q13535), sequence (Q13535 whole entry): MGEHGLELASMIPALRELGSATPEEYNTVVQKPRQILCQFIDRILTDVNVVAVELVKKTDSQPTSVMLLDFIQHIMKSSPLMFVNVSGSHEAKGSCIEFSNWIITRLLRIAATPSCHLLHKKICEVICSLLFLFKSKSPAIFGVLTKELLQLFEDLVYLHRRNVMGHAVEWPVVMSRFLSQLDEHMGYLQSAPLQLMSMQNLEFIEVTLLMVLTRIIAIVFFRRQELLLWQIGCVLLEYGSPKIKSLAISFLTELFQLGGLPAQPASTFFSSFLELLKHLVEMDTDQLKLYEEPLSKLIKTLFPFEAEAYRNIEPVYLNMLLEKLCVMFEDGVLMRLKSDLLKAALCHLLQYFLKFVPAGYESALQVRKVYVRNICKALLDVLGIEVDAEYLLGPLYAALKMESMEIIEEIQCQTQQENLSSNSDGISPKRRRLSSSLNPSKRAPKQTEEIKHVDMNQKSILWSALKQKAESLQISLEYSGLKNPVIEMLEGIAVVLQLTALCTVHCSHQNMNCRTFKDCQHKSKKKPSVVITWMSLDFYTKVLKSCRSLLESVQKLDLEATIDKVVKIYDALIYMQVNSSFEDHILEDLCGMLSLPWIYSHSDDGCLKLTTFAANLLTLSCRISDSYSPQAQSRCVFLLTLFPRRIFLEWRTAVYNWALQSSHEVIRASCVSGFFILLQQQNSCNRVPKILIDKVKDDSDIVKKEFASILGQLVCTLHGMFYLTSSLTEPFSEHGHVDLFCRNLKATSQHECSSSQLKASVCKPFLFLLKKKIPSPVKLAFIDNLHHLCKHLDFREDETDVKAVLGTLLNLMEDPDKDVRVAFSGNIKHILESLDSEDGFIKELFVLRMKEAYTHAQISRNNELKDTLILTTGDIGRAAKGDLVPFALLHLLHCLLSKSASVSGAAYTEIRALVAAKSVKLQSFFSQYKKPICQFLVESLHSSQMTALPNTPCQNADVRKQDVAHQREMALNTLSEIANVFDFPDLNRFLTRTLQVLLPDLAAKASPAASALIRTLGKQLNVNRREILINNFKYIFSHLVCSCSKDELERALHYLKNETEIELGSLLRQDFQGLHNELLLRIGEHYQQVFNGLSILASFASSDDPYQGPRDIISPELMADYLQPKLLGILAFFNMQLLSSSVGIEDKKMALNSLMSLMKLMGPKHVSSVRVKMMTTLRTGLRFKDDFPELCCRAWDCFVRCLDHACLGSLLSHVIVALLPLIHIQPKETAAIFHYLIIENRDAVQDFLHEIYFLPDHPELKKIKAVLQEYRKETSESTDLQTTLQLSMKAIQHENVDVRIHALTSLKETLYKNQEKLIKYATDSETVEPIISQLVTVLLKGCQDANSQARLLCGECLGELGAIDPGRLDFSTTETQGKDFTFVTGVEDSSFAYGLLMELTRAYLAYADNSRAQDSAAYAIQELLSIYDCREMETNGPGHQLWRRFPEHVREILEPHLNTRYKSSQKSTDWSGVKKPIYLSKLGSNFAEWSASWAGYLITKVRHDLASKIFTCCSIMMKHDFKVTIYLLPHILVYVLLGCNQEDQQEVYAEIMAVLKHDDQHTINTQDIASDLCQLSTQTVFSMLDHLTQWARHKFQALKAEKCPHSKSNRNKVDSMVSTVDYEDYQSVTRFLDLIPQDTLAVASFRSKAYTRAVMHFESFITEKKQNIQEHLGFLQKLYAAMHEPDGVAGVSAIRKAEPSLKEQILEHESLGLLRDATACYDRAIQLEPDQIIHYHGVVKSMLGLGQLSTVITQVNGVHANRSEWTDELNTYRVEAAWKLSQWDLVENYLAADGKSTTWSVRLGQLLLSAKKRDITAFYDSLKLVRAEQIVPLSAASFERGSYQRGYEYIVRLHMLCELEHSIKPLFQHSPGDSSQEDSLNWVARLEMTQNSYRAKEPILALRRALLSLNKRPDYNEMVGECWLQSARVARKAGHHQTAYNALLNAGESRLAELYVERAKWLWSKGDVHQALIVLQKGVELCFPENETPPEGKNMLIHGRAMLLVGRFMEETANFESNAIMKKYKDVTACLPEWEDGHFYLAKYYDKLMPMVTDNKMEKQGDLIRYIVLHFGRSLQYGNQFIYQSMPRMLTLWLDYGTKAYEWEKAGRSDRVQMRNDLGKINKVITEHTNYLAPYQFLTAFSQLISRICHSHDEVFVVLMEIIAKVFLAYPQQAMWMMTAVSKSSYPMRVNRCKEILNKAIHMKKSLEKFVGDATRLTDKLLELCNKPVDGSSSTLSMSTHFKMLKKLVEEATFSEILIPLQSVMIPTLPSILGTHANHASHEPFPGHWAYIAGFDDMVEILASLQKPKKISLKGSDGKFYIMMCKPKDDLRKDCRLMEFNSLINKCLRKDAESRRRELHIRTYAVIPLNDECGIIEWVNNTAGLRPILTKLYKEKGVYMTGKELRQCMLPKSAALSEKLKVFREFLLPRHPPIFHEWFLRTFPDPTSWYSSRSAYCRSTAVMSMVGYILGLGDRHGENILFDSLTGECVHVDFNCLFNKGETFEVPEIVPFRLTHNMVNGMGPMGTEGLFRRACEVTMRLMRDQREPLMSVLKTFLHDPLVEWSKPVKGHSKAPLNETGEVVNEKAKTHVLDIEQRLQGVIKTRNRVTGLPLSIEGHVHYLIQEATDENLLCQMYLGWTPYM
ATR (Homo sapiens, UniProt Q13535), sequence (Q8WXE1 whole entry partner): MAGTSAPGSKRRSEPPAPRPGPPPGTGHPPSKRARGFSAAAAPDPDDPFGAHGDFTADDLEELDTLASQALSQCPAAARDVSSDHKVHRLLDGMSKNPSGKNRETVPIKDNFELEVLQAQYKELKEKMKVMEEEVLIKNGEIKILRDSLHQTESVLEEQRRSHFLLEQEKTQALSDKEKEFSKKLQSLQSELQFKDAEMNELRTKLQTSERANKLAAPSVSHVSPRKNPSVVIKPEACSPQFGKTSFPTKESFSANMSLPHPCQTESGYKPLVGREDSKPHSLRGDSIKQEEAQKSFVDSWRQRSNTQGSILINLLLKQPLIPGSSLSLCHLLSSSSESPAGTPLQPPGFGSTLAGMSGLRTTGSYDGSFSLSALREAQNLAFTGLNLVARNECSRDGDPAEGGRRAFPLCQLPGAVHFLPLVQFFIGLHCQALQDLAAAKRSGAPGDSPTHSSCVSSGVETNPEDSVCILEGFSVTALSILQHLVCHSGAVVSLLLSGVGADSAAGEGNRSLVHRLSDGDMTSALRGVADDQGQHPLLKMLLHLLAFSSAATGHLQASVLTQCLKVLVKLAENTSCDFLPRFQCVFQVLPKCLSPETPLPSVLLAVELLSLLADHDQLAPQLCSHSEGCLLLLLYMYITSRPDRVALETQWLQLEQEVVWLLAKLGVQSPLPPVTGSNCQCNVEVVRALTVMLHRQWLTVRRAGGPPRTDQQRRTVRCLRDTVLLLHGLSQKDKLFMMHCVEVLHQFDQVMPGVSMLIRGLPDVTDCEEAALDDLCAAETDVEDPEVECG

In [1], `CS(=O)(=O)c1ccc(-c2cnc(N)c(C(=O)Nc3ccc(F)cc3)n2)cc1` [compound 5, 3-amino-N-(4-fluorophenyl)-6-(4-(methylsulfonyl)-phenyl)pyrazine-2-carboxamide] displayed a CHI value of 76.8. In the data set “Plasma protein binding”, this molecule yielded a fraction unbound at 4 h, 500 μM of approximately 0.1.

Turning to `CS(=O)(=O)c1ccc(-c2cnc(N)c(C(=O)Nc3ccc([18F])cc3)n2)cc1` [[^18F]-9, 3-amino-N-(4-[^18F]phenyl)-6-(4-(methylsulfonyl)phenyl)pyrazine-2-carboxamide], the LogPO/W in data set [2] is 1.6. The “clearance from bloodstream (fast phase)” value (2-phase decay curve, healthy mice, i.v.) is recorded as less than 10 min. The weighted blood half-life (single bolus intravenous injection via tail vein, nude mice, two-phase decay fit) stood at 6.2 min. Moreover, in the data set on U251 MG cells (U251 MG cells blocked with Ve-821 (100-fold excess), co-incubated 240 min), the “cell uptake, blocked” value was determined as 0.16±0.1%. Further, the cell uptake in the data set on U251 MG cells (U251 MG cells, 240 min incubation with [18F]-ATRi only) is 3.5 ± 0.1%. Further, the tumor-to-brain ratio with U251 MG xenograft (U251 MG xenograft mice) was more than 15. In the data set on U251 MG xenograft (biodistribution, 120 min p.i.), the kidney uptake is listed as 3.51 ± 0.23 %ID/g and the liver uptake was found to be 3.68± 1.39 %ID/g. In the data set with U251 MG xenograft (setting [6]), the “blood uptake, blocked” value is recorded as 0.84 ± 0.3 %ID/g and the “tumor uptake, blocked” value was 0.46 ± 0.12 %ID/g. Also, in the data set on U251 MG xenograft (unblocked, 120 min p.i., i.v.), the blood uptake is reported as 1.85 ± 0.47 %ID/g. Further, the “ex vivo blood stability (tracer stable)” value in data set [3] was “greater than 97%”.

In the case of `CS(=O)(=O)c1ccc(-c2cnc(N)c(C(=O)Nc3ccccc3)n2)cc1` [Ve-821], the values for the IC50 in the data set on ATR [4] and on ATR [5] were 26 nM and 38 nM, respectively.

The values are drawn from paper PMC5524211 (Nuclear medicine and biology, 2017).
